Data reported in ChEMBL document CHEMBL1255294, “Genetic and biochemical characterization of OXA-63, a new class D beta-lactamase from Brachyspira pilosicoli BM4442” (Antimicrob Agents Chemother, 2008).
≈ marks a conversion by molar mass, not a printed value.

Assays:
[1] = Activity of beta-lactamase FUS1 assessed as compound hydrolysis by spectrophotometry
[2] = Ratio of Kcat to Km for beta-lactamase FUS1 assessed as compound hydrolysis by spectrophotometry
[3] = Activity of beta-lactamase FUS1 assessed as compound hydrolysis by spectrophotometry relative to benzyl-penicillin; set-up: scale not given: the % may be the effect or the level left
[4] = molecular target: T1, Class D beta-lactamase (Brachyspira pilosicoli) (UniProt Q50H31); assay: Activity of Brachyspira pilosicoli beta-lactamase OXA-63 expressed in Escherichia coli BL21 (DE3) assessed as compound hydrolysis by spectrophotometry relative to oxacillin; set-up: scale not given: the % may be the effect or the level left
T1 sequence (whole entry): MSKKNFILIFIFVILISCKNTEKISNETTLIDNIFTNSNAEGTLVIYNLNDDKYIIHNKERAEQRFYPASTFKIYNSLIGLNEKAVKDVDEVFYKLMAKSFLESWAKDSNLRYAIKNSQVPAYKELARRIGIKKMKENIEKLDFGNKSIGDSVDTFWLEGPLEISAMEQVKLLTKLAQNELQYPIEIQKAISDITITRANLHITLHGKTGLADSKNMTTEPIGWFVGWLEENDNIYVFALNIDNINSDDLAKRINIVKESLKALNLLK

Escherichia coli [5] = assay: Antimicrobial activity against Escherichia coli JM83 harboring beta-lactamase OXA-63 after 3 days by Etest; assay type: functional
Outline: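 MICs for E. coli JM83 transformants were read by Etest on Mueller-Hinton agar. Transformants were selected on BHI agar with ampicillin 50 µg/ml and kanamycin 40 µg/ml.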

Escherichia coli [6] = assay: Antimicrobial activity against Escherichia coli JM83 without producing beta-lactamase OXA-63 after 3 days by Etest; assay type: functional
Brachyspira pilosicoli [7] = assay: Antimicrobial activity against beta-lactamase OXA-63 producing Brachyspira pilosicoli isolate BM4442 isolated from feces of patient with diarrhea by disc diffusion method; assay type: functional
Outline: (§1)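 Disk diffusion was done on Mueller-Hinton agar supplemented with 5% sheep blood, following Comité de l'Antibiogramme de la Société Française de Microbiologie standards. Plates were incubated in an anaerobic jar at 37°C for 3 days.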

Brachyspira pilosicoli [8] = assay: Antimicrobial activity against Brachyspira pilosicoli 80.10 without producing beta-lactamase OXA-63 by disc diffusion method; assay type: functional; outline: as §1
Class D beta-lactamase = molecular target: T2, Class D beta-lactamase (Brachyspira pilosicoli, UniProt Q50H31); assay: Inhibition of Brachyspira pilosicoli beta-lactamase OXA-63 expressed in Escherichia coli BL21 (DE3) assessed as reduction in nitrocefin hydrolysis by spectrophotometry relative to oxacillin
T2 sequence (Q50H31 whole entry): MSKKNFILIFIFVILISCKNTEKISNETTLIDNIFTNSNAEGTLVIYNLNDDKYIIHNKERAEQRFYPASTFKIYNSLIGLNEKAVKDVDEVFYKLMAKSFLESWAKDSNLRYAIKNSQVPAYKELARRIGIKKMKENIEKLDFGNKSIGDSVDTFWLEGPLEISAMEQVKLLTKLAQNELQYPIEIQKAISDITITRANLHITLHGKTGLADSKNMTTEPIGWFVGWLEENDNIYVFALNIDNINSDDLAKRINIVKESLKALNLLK
Outline: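 C-terminal His6-tagged OXA-63 was expressed in E. coli BL21(DE3)pLys with 0.5 mM IPTG for 4 h at 28°C and purified by nickel affinity. Enzyme (50 to 150 nM) was preincubated with inhibitor for 30 min at 25°C in 100 mM sodium phosphate, pH 7.0. 100 µM nitrocefin was then added, and initial hydrolysis rates were read spectrophotometrically. IC50 was the concentration halving the rate.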

[9] = substrate: Cc1onc(-c2ccccc2)c1C(=O)N[C@@H]1C(=O)N2[C@@H]1SC(C)(C)[C@@H]2C(=O)O; assay: (§2) Activity of Brachyspira pilosicoli beta-lactamase OXA-63 expressed in Escherichia coli BL21 (DE3) assessed as compound hydrolysis by spectrophotometry
[10] = substrate: CC(=O)OCC1=C(C(=O)O)N2C(=O)[C@@H](NC(=O)Cc3cccs3)[C@H]2SC1; assay: as §2
[11] = substrate: CC1(C)S[C@@H]2[C@H](NC(=O)Cc3ccccc3)C(=O)N2[C@H]1C(=O)O; assay: as §2
[12] = substrate: CC1(C)S[C@@H]2[C@H](NC(=O)[C@H](N)c3ccccc3)C(=O)N2[C@H]1C(=O)O; assay: as §2
[13] = substrate: CC1(C)S[C@@H]2[C@H](NC(=O)C(C(=O)O)c3ccccc3)C(=O)N2[C@H]1C(=O)O; assay: as §2
[14] = substrate: CO/N=C(\C(=O)N[C@@H]1C(=O)N2C(C(=O)O)=C(COC(N)=O)CS[C@H]12)c1ccco1; assay: as §2
[15] = substrate: CCN1CCN(C(=O)N[C@@H](C(=O)N[C@@H]2C(=O)N3[C@@H]2SC(C)(C)[C@@H]3C(=O)O)c2ccccc2)C(=O)C1=O; assay: as §2
[16] = substrate: Cc1onc(-c2ccccc2)c1C(=O)N[C@@H]1C(=O)N2[C@@H]1SC(C)(C)[C@@H]2C(=O)O; assay: (§3) Ratio of Kcat to Km for Brachyspira pilosicoli beta-lactamase OXA-63 expressed in Escherichia coli BL21 (DE3) assessed as compound hydrolysis by spectrophotometry
[17] = substrate: CC1(C)S[C@@H]2[C@H](NC(=O)Cc3ccccc3)C(=O)N2[C@H]1C(=O)O; assay: as §3
[18] = substrate: CC1(C)S[C@@H]2[C@H](NC(=O)[C@H](N)c3ccccc3)C(=O)N2[C@H]1C(=O)O; assay: as §3
[19] = substrate: CC1(C)S[C@@H]2[C@H](NC(=O)C(C(=O)O)c3ccccc3)C(=O)N2[C@H]1C(=O)O; assay: as §3
[20] = substrate: CCN1CCN(C(=O)N[C@@H](C(=O)N[C@@H]2C(=O)N3[C@@H]2SC(C)(C)[C@@H]3C(=O)O)c2ccccc2)C(=O)C1=O; assay: as §3

Molecule	Km [1]	kcat [1]	kcat/Km [2]	MIC (Escherichia coli [5])	MIC (Escherichia coli [6])	MIC (Brachyspira pilosicoli [7])	MIC (Brachyspira pilosicoli [8])	further results
CC(=O)OCC1=C(C(=O)O)N2C(=O)[C@@H](NC(=O)Cc3cccs3)[C@H]2SC1	47 µM	4.1 s⁻¹	8.7 ×10⁵ /M/s					Activity [3]: 0.1%
CC1(C)S[C@@H]2[C@H](NC(=O)[C@H](N)c3ccccc3)C(=O)N2[C@H]1C(=O)O	76 µM	45 s⁻¹	5.7 ×10⁵ /M/s					Activity [4]: 15%; Activity [3]: 0.7%
CO/N=C(\C(=O)N[C@@H]1C(=O)N2C(C(=O)O)=C(COC(N)=O)CS[C@H]12)c1ccco1	> 400 µM	> 1.8 s⁻¹	4.5 ×10⁵ /M/s					Activity [3]: 0.005%
CC1(C)S[C@@H]2[C@H](NC(=O)[C@H](N)c3ccc(O)cc3)C(=O)N2[C@H]1C(=O)O [AMOXICILLIN]				256 µg/mL (≈ 701 µM)	6 µg/mL (≈ 16.4 µM)	1.5 µg/mL (≈ 4.1 µM)	0.047 µg/mL (≈ 0.129 µM)	
C[C@H]1[C@H](NC(=O)/C(=N\OC(C)(C)C(=O)O)c2csc(N)n2)C(=O)N1S(=O)(=O)O [AZTREONAM]				0.19 µg/mL (≈ 0.436 µM)	0.19 µg/mL (≈ 0.436 µM)	1 µg/mL (≈ 2.3 µM)	1 µg/mL (≈ 2.3 µM)	
CO/N=C(\C(=O)N[C@@H]1C(=O)N2C(C(=O)O)=C(COC(C)=O)CS[C@H]12)c1csc(N)n1 [CEFOTAXIME]				0.064 µg/mL (≈ 0.141 µM)	0.064 µg/mL (≈ 0.141 µM)	0.032 µg/mL (≈ 0.0703 µM)	< 0.016 µg/mL	
CC(C)(O/N=C(\C(=O)N[C@@H]1C(=O)N2C(C(=O)[O-])=C(C[n+]3ccccc3)CS[C@H]12)c1csc(N)n1)C(=O)O [CEFTAZIDIME]				0.5 µg/mL (≈ 0.915 µM)	0.5 µg/mL (≈ 0.915 µM)	4 µg/mL (≈ 7.32 µM)	4 µg/mL (≈ 7.32 µM)	
O=C(O)[C@H]1/C(=C/CO)O[C@@H]2CC(=O)N21 [CLAVULANIC ACID]								IC50 (Class D beta-lactamase): 2 µM
C[C@@H](O)[C@H]1C(=O)N2C(C(=O)O)=C(SCCNC=N)C[C@H]12 [IMIPENEM ANHYDROUS]				4 µg/mL (≈ 13.4 µM)	< 4 µg/mL	< 4 µg/mL	< 4 µg/mL	
C[C@@H](O)[C@H]1C(=O)N2C(C(=O)O)=C(S[C@@H]3CN[C@H](C(=O)N(C)C)C3)[C@H](C)[C@H]12 [MEROPENEM]				0.016 µg/mL (≈ 0.0417 µM)	0.032 µg/mL (≈ 0.0834 µM)	0.032 µg/mL (≈ 0.0834 µM)	0.032 µg/mL (≈ 0.0834 µM)	
Cc1onc(-c2ccccc2)c1C(=O)N[C@@H]1C(=O)N2[C@@H]1SC(C)(C)[C@@H]2C(=O)O [OXACILLIN]	36 µM	780 s⁻¹	2.1 ×10⁷ /M/s			> 256 µg/mL	0.125 µg/mL (≈ 0.311 µM)	Activity [3]: 25%
CC1(C)S[C@@H]2[C@H](NC(=O)Cc3ccccc3)C(=O)N2[C@H]1C(=O)O [PENICILLIN G]	10 µM	830 s⁻¹	8.3 ×10⁷ /M/s	256 µg/mL (≈ 766 µM)	24 µg/mL (≈ 71.8 µM)	2 µg/mL (≈ 5.98 µM)	0.023 µg/mL (≈ 0.0688 µM)	Activity [4]: 25.5%
CCN1CCN(C(=O)N[C@@H](C(=O)N[C@@H]2C(=O)N3[C@@H]2SC(C)(C)[C@@H]3C(=O)O)c2ccccc2)C(=O)C1=O [PIPERACILLIN]				96 µg/mL (≈ 185 µM)	1.5 µg/mL (≈ 2.9 µM)	48 µg/mL (≈ 92.7 µM)	0.016 µg/mL (≈ 0.0309 µM)	Activity [4]: 6.5%
CC1(C)[C@H](C(=O)O)N2C(=O)C[C@H]2S1(=O)=O [SULBACTAM]								IC50 (Class D beta-lactamase): 12 µM
C[C@]1(Cn2ccnn2)[C@H](C(=O)O)N2C(=O)C[C@H]2S1(=O)=O [TAZOBACTAM]								IC50 (Class D beta-lactamase): 0.16 µM
Class D beta-lactamase (Brachyspira pilosicoli), Q50H31 (protein) MSKKNFILIFIFVILISCKNTEKISNETTLIDNIFTNSNAEGTLVIYNLNDDKYIIHNKERAEQRFYPASTFKIYNSLIGLNEKAVKDVDEVFYKLMAKSFLESWAKDSNLRYAIKNSQVPAYKELARRIGIKKMKENIEKLDFGNKSIGDSVDTFWLEGPLEISAMEQVKLLTKLAQNELQYPIEIQKAISDITITRANLHITLHGKTGLADSKNMTTEPIGWFVGWLEENDNIYVFALNIDNINSDDLAKRINIVKESLKALNLLK								Km [9]: 115 µM; kcat [9]: 113 s⁻¹; kcat [10]: Not Active; Km [11]: 19 µM; kcat [11]: 4.9 s⁻¹; Km [12]: 43 µM; kcat [12]: 6.6 s⁻¹; Km [13]: 17 µM; kcat [13]: 1.1 s⁻¹; kcat [14]: Not Active; Km [15]: 33 µM; kcat [15]: 2.1 s⁻¹; kcat/Km [16]: 9.8 ×10⁵ /M/s; kcat/Km [17]: 2.5 ×10⁵ /M/s; kcat/Km [18]: 1.5 ×10⁵ /M/s; kcat/Km [19]: 6.5 ×10⁴ /M/s; kcat/Km [20]: 6.4 ×10⁴ /M/s
